The subject of one test is Plasmodium falciparum. The test is described as follows: Antiplasmodial activity against chloroquine-resistant blood-stage Plasmodium falciparum W2 after 48 hrs by flow cytometric analysis. It is filed as functional, organism-based. The settings on record: W2, 48 h. The procedure, abridged: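 Synchronized ring-stage W2 parasites cultured 48 h with multiple compound concentrations (from 1000× DMSO stocks) in RPMI 1640 with 10% human serum or 0.5% Albumax. Cells then fixed in 1% formaldehyde/PBS pH 7.4 for 48 h at room temperature and stained with YOYO-1 (1 nM) in 0.1% Triton X-100. Parasitemia read by flow cytometry. IC50 taken from percent-of-control parasitemia curves, R2 >0.95.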

Another test has as its system Heme. The test can be described thus: Inhibition of heme polymerization at 1 mM after 48 hrs by spectrophotometry relative to chloroquine. An outline of the steps: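 Hemin chloride in DMSO (5.2 mg/mL) mixed with compound in DMSO (0.1–1 mM), in triplicate; water or DMSO as negative control, 1 mM CQ as positive. β-hematin formation started with 0.2 M acetate buffer pH 4.4, then 48 h at 37 °C. Pellet washed with DMSO, dissolved in 0.2 M NaOH, diluted 1:6 in 0.1 M NaOH, read at 405 nm.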

Test [1] is described as follows: Inhibition of Plasmodium falciparum falcipain 2 using substrate benzoxycarbonyl-Leu-Arg-7-amino-4-methyl-coumarin preincubated for 30 mins before substrate addition by fluorescence assay. An outline of the steps:
(§1)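 Recombinant enzyme (1 nM) incubated with inhibitor at varied concentrations (from 10 mM DMSO stocks) in 100 mM sodium acetate pH 5.5, 10 mM DTT, 30 min at room temperature. Substrate then added at 25 μM final. Fluorescence monitored continuously for 30 min at room temperature; IC50 from curve fitting. FP3 tested only for compounds with FP2 IC50 < 50 μM.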

Test [2] can be described thus: Inhibition of Plasmodium falciparum falcipain 3 using substrate benzoxycarbonyl-Leu-Arg-7-amino-4-methyl-coumarin preincubated for 30 mins before substrate addition by fluorescence assay. An outline of the steps: as §1

Experimental findings from ChEMBL document CHEMBL2040839, “Novel cinnamic acid/4-aminoquinoline conjugates bearing non-proteinogenic amino acids: towards the development of potential dual action antimalarials” (Eur J Med Chem, 2012) are described below.

Turning to `O=C(/C=C/c1ccccc1)Nc1ccnc2cc(Cl)ccc12`, the IC50 is greater than 10 µM with Plasmodium falciparum and greater than 50 µM in test [1]. The same compound came in with an inhibition with Heme of less than 50%.

In the case of `O=C(/C=C/c1ccccc1[N+](=O)[O-])Nc1ccnc2cc(Cl)ccc12`, the IC50 in the test on Plasmodium falciparum was greater than 10 µM; in test [2], greater than 50 µM; in test [1] it was 23.6 µM. Besides, the inhibition with Heme was less than 50%.

Turning to `CC(C)c1ccc(/C=C/C(=O)Nc2ccnc3cc(Cl)ccc23)cc1`, the half-inhibitory concentration (IC50) was greater than 10 µM in the test with Plasmodium falciparum and greater than 50 µM in test [1]. The compound further registered an inhibition in the test with Heme of less than 50%.

In the case of `CC(C)C[C@@H](NC(=O)/C=C/c1ccc(F)cc1)C(=O)N[C@H](CCc1ccccc1)C(=O)Nc1ccnc2cc(Cl)ccc12`, the IC50 in the test on Plasmodium falciparum turned out to be 4.67 µM; in test [1], 50 µM. The same compound displayed an inhibition with Heme of less than 50%.

On to `CC(C)C[C@@H](NC(=O)/C=C/c1ccc(Cl)cc1)C(=O)N[C@H](CCc1ccccc1)C(=O)Nc1ccnc2cc(Cl)ccc12`, for which the IC50 was 2.89 µM in the test on Plasmodium falciparum and greater than 50 µM in test [1]. The inhibition in the test with Heme is less than 50%.

As for `COc1ccc(/C=C/C(=O)N[C@H](CC(C)C)C(=O)N[C@H](CCc2ccccc2)C(=O)Nc2ccnc3cc(Cl)ccc23)cc1`, the IC50 in the test on Plasmodium falciparum is 10.8 µM; in test [1], greater than 50 µM. The compound further showed an inhibition with Heme of 50%.

`O=C(/C=C/c1ccc(Cl)cc1)Nc1ccnc2cc(Cl)ccc12`: the IC50 in the test with Plasmodium falciparum was greater than 10 µM; in test [2], greater than 50 µM; in test [1], 41.3 µM. This compound registered an inhibition in the test on Heme of less than 50%.

`Cc1ccc(/C=C/C(=O)N[C@H](CC(C)C)C(=O)N[C@H](CCc2ccccc2)C(=O)Nc2ccnc3cc(Cl)ccc23)cc1`: the IC50 in the test with Plasmodium falciparum is 1.96 µM; in test [1], greater than 50 µM. The inhibition in the test on Heme is greater than 75%.

As for `O=C(/C=C/c1cccc(F)c1)Nc1ccnc2cc(Cl)ccc12`, the half-inhibitory concentration (IC50) in the test with Plasmodium falciparum was greater than 10 µM; in test [1] it was greater than 50 µM. The inhibition in the test with Heme is less than 50%.

On to `Cc1ccc(/C=C/C(=O)Nc2ccnc3cc(Cl)ccc23)cc1`, for which the IC50 in the test with Plasmodium falciparum is greater than 10 µM; in test [2] it was greater than 50 µM; in test [1] it was 28.5 µM. For the same compound, in the test with Heme, the inhibition was less than 50%.

In the case of `CC(C)C[C@@H](NC(=O)/C=C/c1ccc([N+](=O)[O-])cc1)C(=O)N[C@H](CCc1ccccc1)C(=O)Nc1ccnc2cc(Cl)ccc12`, the IC50 in the test on Plasmodium falciparum is 1.23 µM; in test [1], greater than 50 µM. In addition, in the test on Heme, the inhibition is greater than 75%.

Take `O=C(/C=C/c1ccc(Br)cc1)Nc1ccnc2cc(Cl)ccc12`: the 50% inhibitory concentration (IC50) in the test with Plasmodium falciparum was greater than 10 µM; in test [2], greater than 50 µM; in test [1] it was 33.1 µM. Besides, the inhibition in the test on Heme was less than 50%.

For the compound `CC(C)C[C@H](NC(=O)/C=C/c1ccccc1)C(=O)N[C@@H](CCc1ccccc1)C(=O)Nc1ccnc2cc(Cl)ccc12`, the IC50 came to 8 µM in the test on Plasmodium falciparum and 50 µM in test [1].

With `CC(C)C[C@@H](NC(=O)/C=C/c1cccc(F)c1)C(=O)N[C@H](CCc1ccccc1)C(=O)Nc1ccnc2cc(Cl)ccc12`, the IC50 in the test on Plasmodium falciparum is 5.43 µM; in test [2], greater than 50 µM; in test [1], 23.1 µM. Besides, in the test on Heme, the inhibition is less than 50%.

In the case of `CC(C)C[C@@H](NC(=O)/C=C/c1ccc(C(C)C)cc1)C(=O)N[C@H](CCc1ccccc1)C(=O)Nc1ccnc2cc(Cl)ccc12`, the 50% inhibitory concentration (IC50) was 0.83 µM in the test with Plasmodium falciparum and greater than 50 µM in test [1]. In the test with Heme, this compound returned an inhibition of less than 50%.

`O=C(/C=C/c1ccc([N+](=O)[O-])cc1)Nc1ccnc2cc(Cl)ccc12`: the figures for the IC50 (in the test with Plasmodium falciparum; in test [1]) were greater than 10 µM and greater than 50 µM, respectively. The compound further yielded an inhibition in the test on Heme of less than 50%.

With `CC(C)C[C@@H](NC(=O)/C=C/c1ccc(Br)cc1)C(=O)N[C@H](CCc1ccccc1)C(=O)Nc1ccnc2cc(Cl)ccc12`, the IC50 is 2.55 µM in the test on Plasmodium falciparum, greater than 50 µM in test [2] and 48.3 µM in test [1]. The inhibition in the test on Heme is less than 50%.

With `CC(C)C[C@@H](NC(=O)/C=C/c1ccccc1)C(=O)N[C@H](CCc1ccccc1)C(=O)Nc1ccnc2cc(Cl)ccc12`, the IC50 is 4.89 µM in the test on Plasmodium falciparum, greater than 50 µM in test [2] and 19.6 µM in test [1]. In the test with Heme, the inhibition is less than 50%.

With `C[C@@H]1CC[C@H]2[C@@H](C)C(=O)O[C@@H]3O[C@@]4(C)CC[C@@H]1[C@]32OO4` [ARTEMISININ], in the test with Plasmodium falciparum, the IC50 is 0.00876 µM.

In test [1], `CC(C)C[C@H](NC(=O)[C@H]1O[C@@H]1C(=O)O)C(=O)NCCCCN=C(N)N` [E-64] yielded an IC50 of 0.0246 µM.

`CC(C)C[C@@H](NC(=O)/C=C/c1ccccc1[N+](=O)[O-])C(=O)N[C@H](CCc1ccccc1)C(=O)Nc1ccnc2cc(Cl)ccc12`: the IC50 with Plasmodium falciparum is 1.66 µM; in test [1], greater than 50 µM. Further, in the test on Heme, the inhibition amounted to 50%.

For `COc1ccc(/C=C/C(=O)Nc2ccnc3cc(Cl)ccc23)cc1`, the IC50 with Plasmodium falciparum is greater than 10 µM; in test [1] it was greater than 50 µM. The same compound registered an inhibition in the test on Heme of less than 50%.

Take `O=C(/C=C/c1cccc([N+](=O)[O-])c1)Nc1ccnc2cc(Cl)ccc12`: the IC50 in the test on Plasmodium falciparum is greater than 10 µM; in test [2], greater than 50 µM; in test [1], 14.2 µM. Further, the inhibition in the test with Heme was less than 50%.

Consider `O=C(/C=C/c1ccc(F)cc1)Nc1ccnc2cc(Cl)ccc12`, for which the IC50 in the test on Plasmodium falciparum is greater than 10 µM; in test [1] it was greater than 50 µM. The compound further yielded an inhibition in the test on Heme of less than 50%.

In the case of `CC(C)C[C@@H](NC(=O)/C=C/c1cccc([N+](=O)[O-])c1)C(=O)N[C@H](CCc1ccccc1)C(=O)Nc1ccnc2cc(Cl)ccc12`, the figures for the IC50 (in the test with Plasmodium falciparum; in test [2]; in test [1]) were 2.1 µM, greater than 50 µM and 28.1 µM, respectively. This compound displayed an inhibition in the test on Heme of less than 50%.

In the case of `CC(C)C[C@@H](NC(=O)/C=C/c1ccc(N)cc1)C(=O)N[C@H](CCc1ccccc1)C(=O)Nc1ccnc2cc(Cl)ccc12`, the values for the IC50 (in the test with Plasmodium falciparum; in test [2]; in test [1]) were 3.28 µM, greater than 50 µM and 20.3 µM, respectively. Also, in the test with Heme, the inhibition is greater than 75%.

Consider `CCN(CC)CCCC(C)Nc1ccnc2cc(Cl)ccc12` (centres undefined), for which the inhibition in the test with Heme is greater than 75%.

Broadly, the IC50 is the concentration at which inhibition is half-maximal. Read a low IC50 as higher potency. The inhibition is how much of the control response was suppressed.
